# Screens as filed in PubChem.
# Shown are actives, neighbours in structure and some others; about 4.6% of the full set was active somewhere.
# OX1R antag-1 = antagonists of human orexin 1 receptor; CHO/OX1R cells, Fluo-8 calcium fluorescence, orexin A; 330,000 compounds, 0.43% hits; O43613; inhibition, % at 5 µM;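 active = inhibition above its plate's threshold, mean inhibition of all tested compounds on the plate plus 3 SD, cut at about 37% in these data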
# GPR7 antag = blocks human GPR7 receptor signaling | P48145 | GPR7-expressing cells, fluorescence antagonist assay | inhibition, % at 4.4 µM | AID 1861 | 290,000 compounds, 1.1% hits; in the data active = inhibition above about 16%, passing the limit was not always enough;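 note: cells stimulated with the agonist NPW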
# Target sequence (P48145 whole entry, looked up): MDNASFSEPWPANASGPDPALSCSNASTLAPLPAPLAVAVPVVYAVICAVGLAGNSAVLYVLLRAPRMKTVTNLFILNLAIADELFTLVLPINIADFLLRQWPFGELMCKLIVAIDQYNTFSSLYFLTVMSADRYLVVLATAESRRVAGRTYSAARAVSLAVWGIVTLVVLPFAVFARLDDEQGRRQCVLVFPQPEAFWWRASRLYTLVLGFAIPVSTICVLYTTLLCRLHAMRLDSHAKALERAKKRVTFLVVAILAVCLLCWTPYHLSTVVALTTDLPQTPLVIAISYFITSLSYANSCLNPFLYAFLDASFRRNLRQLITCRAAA
# TAAR1 agonist = agonists of human TAAR1. CHO RD-HGA16 TAAR1, Fluo-8 calcium fluorescence; vehicle wells 0%, saturating PEA agonist 100%. activation, % at 3 µM. 360,000 compounds, 0.99% hits;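 active = activation above the mean activation of all test compounds in the run plus 3 SD, cut at about 38% in these data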
# Target sequence (Q96RJ0 whole entry, looked up): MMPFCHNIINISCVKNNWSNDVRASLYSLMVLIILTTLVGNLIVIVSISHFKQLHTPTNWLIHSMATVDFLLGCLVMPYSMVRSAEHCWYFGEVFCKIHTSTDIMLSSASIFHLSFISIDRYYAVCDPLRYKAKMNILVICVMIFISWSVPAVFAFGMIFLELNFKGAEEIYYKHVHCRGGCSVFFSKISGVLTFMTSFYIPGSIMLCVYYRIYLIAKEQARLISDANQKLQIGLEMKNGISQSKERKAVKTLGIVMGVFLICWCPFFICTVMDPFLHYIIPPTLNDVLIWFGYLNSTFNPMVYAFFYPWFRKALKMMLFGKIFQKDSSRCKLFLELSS
#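 Benchmarks: low control DMSO, high control PEA (EC100); System: CHO RD-HGA16 cells carrying human TAAR1 plus Gα16; Detection: Fluo-8 fluorescence, 5 s baseline then 140 s kinetic read; Schedule: 17-24 h plating, Fluo-8 75 min 37 °C, 30 min RT; Read-out basis: % activation from peak over basal fluorescence ratio, DMSO-to-PEA scaled.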
# CHO parental Ca = counter-screen for OX1R antagonists: effect in parental CHO cells; 330,000 compounds, 0.63% hits; inhibition, % at 5.6 µM; parental CHO-K1, ATP-induced calcium, Fluo-8 fluorescence;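 active = inhibition above that plate's mean sample inhibition plus 3 SD, cut at about 26% in these data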
#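 Measured by: calcium-sensitive Fluo-8 fluorescence / Test system: CHO parental line / Controls: ATP-challenged DMSO wells low, unchallenged DMSO wells high / Measure: % inhibition / Compound: single nominal dose of 5.6 µM per compound / Replicates: single well per compound, no replicates / Reagent: ATP as calcium-mobilizing challenge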
# TAAR1 antag = human TAAR1 antagonism | CHO RD-HGA16 TAAR1, Fluo-8 calcium fluorescence, antagonist | inhibition, % at 3 µM | 360,000 compounds, 1.5% hits | AID 624466;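 active = inhibition above a per-plate cutoff, the mean inhibition of test compounds on that plate plus 3 SD, cut at about 49% in these data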
#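 Test system: hTAAR1-expressing CHO RD-HGA16 cells, Gα16-coupled; Probe or stimulus: EC80 β-phenethylamine stimulus; Compound dosing: single nominal final test compound concentration of 3 µM; Timing: 140 s kinetic read after compound, 140 s after agonist; Signal: Fluo-8 calcium-sensitive fluorescence; Measure: % inhibition of agonist calcium response; Controls: DMSO and EC80 PEA controls.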
# OX1R antag-2 = OX1R (human) antagonism. O43613. OX1R-expressing cells, FRET antagonist read-out. inhibition, % at 6.6 µM. 330,000 compounds, 1.8% hits. AID 485270; in the data active = inhibition mostly above about 38%, no sharp cut-off; inactive = mostly below about 40%
# GPR7 antag cf = confirmation of human GPR7 antagonists; shares compounds with GPR7 antag; GPR7-expressing cells, calcium fluorescence antagonist mode; inhibition, % at 4.4 µM; 2,400 compounds, 52% hits; AID 1952; in the data active = inhibition above about 24%;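 note: stimulated with the GPR7 agonist NPW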
# MCHR1 antagonist = MCHR1 (human) antagonism in GPR7 counter-screen; inhibition, % at 4.4 µM; shares compounds with GPR7 antag; MCHR1-expressing cells, fluorescence antagonist assay; 2,400 compounds, 62% hits; in the data active = inhibition above about 22%
# Numbers stand for hits; . = inactive; / = no result shown.
SMILES,OX1R antag-1,GPR7 antag,TAAR1 agonist,CHO parental Ca,TAAR1 antag,OX1R antag-2,GPR7 antag cf,MCHR1 antagonist
Cc1cccc(C(=O)N(CCc2ccccc2)Cc2ccccc2)c1[N+](=O)[O-],.,24,.,.,.,.,24,67
C/C(=N\NC(=S)Nc1cc(S(=O)(=O)N2CCOCC2)ccc1Cl)c1ccccc1F,.,.,.,.,.,.,/,/
CC1(C)CC2(OC2c2ccccc2[N+](=O)[O-])C(=O)c2ccccc21 (stereo not drawn),/,/,.,/,.,/,/,/
COc1cc2c(cc1NC(=O)CN1C(=O)NC3(CCc4ccccc43)C1=O)oc1ccccc12 (stereo not drawn),.,33.0,.,.,50.5,.,58.8,56.8
CC(C)(C)c1ccc(NC(=O)COC(=O)c2ccc3ncsc3c2)cc1,.,/,.,.,.,.,/,/
COc1ccc(Nc2nnc(-c3ccc(C(N)=O)cc3)c3ccccc23)cc1,.,33.9,.,.,.,.,.,.
O=S(=O)(c1ccc(OC(F)(F)F)cc1)N1CCC(O)(c2cccc(C(F)(F)F)c2)CC1,.,39.1,43.1,.,.,.,44.5,45.5
O=C1NC(=S)S/C1=C\c1coc2ccccc2c1=O,.,27.2,.,.,.,64.4,.,.
CN(C(=O)/C=C/c1ccc([N+](=O)[O-])s1)c1ccccc1,.,25,.,.,.,.,.,.
COc1ccc(C2CCCN2CC(O)COc2ccccc2C(C)C)cc1 (stereo not drawn),.,24,.,.,.,.,33,41
O=C(N=Nc1c(O)[nH]c2ccccc12)c1ccc2c(c1)OCO2,.,.,.,.,.,.,/,/
O=[N+]([O-])c1ccc(NC(=S)NCCc2ccc(F)cc2)cc1,47.7,32.6,.,34.3,.,64.5,74.8,66.7
Cc1nn(C)c(C)c1N1C(=O)c2cccc3c(N)ccc(c23)C1=O,62.2,21.6,124.3,50.6,64.0,.,26.1,37.6
COCCNC(=O)Cn1c(=O)n(CCCCCC(=O)NCc2ccc3c(c2)OCO3)c(=O)c2sccc21,.,29,/,.,/,.,.,.
C1=CCC(CN2CCN(C3CCCCCC3)CC2)CC1 (stereo not drawn),.,30.1,.,.,.,.,.,37.8
COc1cc(CN(CCN(C)C)Cc2ccccc2)ccc1OCc1ccccc1,.,44,.,.,.,.,57,34
CC(C)CNC(=O)c1cc2nc3c(c(C(F)(F)F)n2n1)CCc1ccccc1-3,.,22.1,.,.,.,.,.,.
CCOC(=O)c1nn(-c2ccccc2C)c(=O)c2c(N)scc12,.,.,.,.,.,.,/,/
Cn1c(Cc2ccccc2)nnc1SCC(=O)NC1CC1,.,.,.,.,.,.,/,/
Cc1nnc(SCC(=O)NNC(=O)c2ccc(Cl)cc2)s1,.,.,.,.,.,.,/,/
O=C(NCCSc1c[nH]c2ccccc12)c1c(F)cccc1F,.,22.7,.,.,.,.,33.1,32.7
O=C(c1ccc(Cl)cc1)C(CN1CCCC1)c1ccccc1 (stereo not drawn),.,74,.,.,.,.,46,87
O=C1CC2(CCN(C(=O)c3c(F)cccc3Cl)CC2)Oc2ccccc21,.,/,.,.,.,.,/,/
CCCOc1ccc(-c2csc(N)n2)cc1[N+](=O)[O-],.,27,.,.,.,.,.,26
O=C(Nc1ccccc1)Nc1ncc([N+](=O)[O-])s1,/,23,.,/,.,/,.,53
SMILES,OX1R antag-1,GPR7 antag,TAAR1 agonist,CHO parental Ca,TAAR1 antag,OX1R antag-2,GPR7 antag cf,MCHR1 antagonist
Fc1ccc(C(c2nnnn2C2CCCC2)N(Cc2ccco2)CC2CCCO2)cc1 (stereo not drawn),.,31.7,.,.,.,.,43.5,53.2
CC1Cc2cc(S(=O)(=O)N3CCCC(C(=O)N4CCCCC4)C3)ccc2N1C(=O)C1CC1 (stereo not drawn),.,28,.,.,.,.,.,24
O=C(C1CCCCC1)N1CCN=C1SCc1cccc([N+](=O)[O-])c1,.,48.0,.,.,.,.,.,.
COc1ccccc1CNC(=O)CSc1nc(-c2ccccc2)cn1N,.,27,.,.,.,73,.,.
COc1ccc(S(=O)(=O)N2CCC(C(=O)NCc3ccco3)CC2)cc1,.,80,.,.,.,.,24,.
CCCc1cnc(NCCNCC(O)COc2ccc(Cl)c(Cl)c2)nc1 (stereo not drawn),.,23,.,.,.,.,31,52
CCOC(=O)C(C)On1c(-c2ccc(Cl)cc2)nc2ccc([N+](=O)[O-])cc21 (stereo not drawn),.,26.4,.,.,.,.,34.5,51.5
OCC1OC(Oc2c(Br)cc(Br)cc2Br)C(O)C(O)C1O (stereo not drawn),/,/,.,/,.,/,/,/
CCN(CC(=O)Nc1c(F)cccc1F)C(=O)c1ccc2c(c1)OCO2,.,/,.,.,.,.,/,/
CCOC(=O)[C@@H]1[C@H]2COc3ccc(Br)cc3[C@@H]2N2C(=O)N(c3ccc(OC)cc3)C(=O)[C@@]12C,.,/,.,.,.,.,/,/
Clc1ccc(CN2CCC(c3nc4ccc(Cl)cc4[nH]3)CC2)cc1,.,.,.,.,.,.,/,/
Cc1ccc2nccc(C(=O)N3CCCC(Nc4ccc(C)c(C)c4)C3)c2c1 (stereo not drawn),.,27.4,.,.,.,37.5,.,.
O=C(NC1(C(F)(F)F)N=C2SCCN2C1=O)c1cccnc1 (stereo not drawn),.,.,.,.,.,.,/,/
CCOC(=O)CSC1=NC(=O)/C(=C/c2ccc(OC)cc2)S1,.,29.4,/,.,/,.,72.3,72.2
O=S(=O)(c1ccc(Br)cc1)N1CCN=C1SCc1cccc(F)c1,.,.,.,.,.,.,/,/
COc1ccc(Cn2nnnc2CN(Cc2cc3cccc(C)c3[nH]c2=O)C2CCCC2)cc1,.,.,.,.,.,.,/,/
O=C(CSc1ncccn1)Nc1ccc(Cl)c(S(=O)(=O)N2CCOCC2)c1,.,/,.,.,.,.,/,/
CC(C)C[C@H](NC(=O)c1nc[nH]c1C(=O)N1CCNCC1)C(=O)OCc1ccccc1,.,/,.,.,.,.,/,/
O=C(COc1ccccc1)NC(=S)Nc1ccc2c3c(cccc13)CC2,.,.,.,.,.,.,/,/
COc1cc(OC)c2ccc(=O)oc2c1C(CCN1CCN(c2ccccc2)CC1)c1ccc(N(C)C)cc1 (stereo not drawn),.,/,.,.,.,.,/,/
Cn1cc([N+](=O)[O-])cc1-c1nc2ccccc2n1C,.,.,.,.,.,.,/,/
Cc1cccc(OCC(=O)Nc2ccc(S(=O)(=O)Nc3onc(C)c3C)cc2)c1C,.,.,.,.,.,.,/,/
Cc1ccc(OCC(O)Cn2c(=N)n(CCN3CCCCC3)c3ccccc32)cc1 (stereo not drawn),.,28,.,.,.,.,41,39
